In ChEMBL document CHEMBL2040831, “Discovery of ((S)-5-(methoxymethyl)-7-(1-methyl-1H-indol-2-yl)-2-(trifluoromethyl)-4,7-dihydropyrazolo[1,5-a]pyrimidin-6-yl)((S)-2-(3-methylisoxazol-5-yl)pyrrolidin-1-yl)methanone as a potent and selective I(Kur) inhibitor” (J Med Chem, 2012):
Calls of active or inactive are those of the source. The rule behind the calls is not given here.

Key:
hERG (KCNH2) = hERG (KCNH2) (Homo sapiens, UniProt Q12809); assay: Inhibition of human ERG expressed in HEK293 cells at 10 uM by patch clamp assay; type: cell-based; conditions: HEK293 cells expressing human ERG
Chain of hERG (KCNH2) (Q12809 whole entry): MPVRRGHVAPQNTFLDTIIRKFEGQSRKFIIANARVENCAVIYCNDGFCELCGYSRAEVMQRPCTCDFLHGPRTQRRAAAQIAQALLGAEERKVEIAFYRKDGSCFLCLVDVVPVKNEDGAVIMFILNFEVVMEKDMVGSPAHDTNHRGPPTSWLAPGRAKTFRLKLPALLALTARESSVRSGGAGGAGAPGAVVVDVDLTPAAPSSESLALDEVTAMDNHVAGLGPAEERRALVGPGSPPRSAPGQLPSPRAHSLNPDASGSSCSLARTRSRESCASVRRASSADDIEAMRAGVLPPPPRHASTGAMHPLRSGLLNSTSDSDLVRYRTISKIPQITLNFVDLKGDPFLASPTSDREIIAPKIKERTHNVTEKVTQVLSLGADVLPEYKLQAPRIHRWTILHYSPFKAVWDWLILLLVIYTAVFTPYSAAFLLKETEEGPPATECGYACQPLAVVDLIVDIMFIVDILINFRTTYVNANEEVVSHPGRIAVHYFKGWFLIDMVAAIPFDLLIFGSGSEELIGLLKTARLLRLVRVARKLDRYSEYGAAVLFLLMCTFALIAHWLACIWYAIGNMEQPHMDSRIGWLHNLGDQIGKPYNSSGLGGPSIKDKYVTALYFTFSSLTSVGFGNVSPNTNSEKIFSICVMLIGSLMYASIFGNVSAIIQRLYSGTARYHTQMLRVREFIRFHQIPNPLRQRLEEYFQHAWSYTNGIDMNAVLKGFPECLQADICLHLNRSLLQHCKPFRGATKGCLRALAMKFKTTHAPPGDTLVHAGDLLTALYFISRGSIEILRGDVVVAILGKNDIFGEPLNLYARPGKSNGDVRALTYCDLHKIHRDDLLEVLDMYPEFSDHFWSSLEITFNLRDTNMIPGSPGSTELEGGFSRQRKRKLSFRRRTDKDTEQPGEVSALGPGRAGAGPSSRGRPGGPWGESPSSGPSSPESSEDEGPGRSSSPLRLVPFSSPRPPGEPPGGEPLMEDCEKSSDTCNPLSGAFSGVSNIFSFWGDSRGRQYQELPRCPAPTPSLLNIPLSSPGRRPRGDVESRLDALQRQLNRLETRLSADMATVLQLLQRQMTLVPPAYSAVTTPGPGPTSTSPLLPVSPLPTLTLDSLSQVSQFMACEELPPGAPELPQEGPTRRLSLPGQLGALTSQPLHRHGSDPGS

[1] = target: T1, Potassium voltage-gated channel subfamily A member 5 (Homo sapiens, UniProt P22460); assay: Inhibition of human KV1.5 ion channel expressed in mouse L929 cells by whole cell patch clamp assay; type: cell-based
T1 sequence (P22460 whole entry): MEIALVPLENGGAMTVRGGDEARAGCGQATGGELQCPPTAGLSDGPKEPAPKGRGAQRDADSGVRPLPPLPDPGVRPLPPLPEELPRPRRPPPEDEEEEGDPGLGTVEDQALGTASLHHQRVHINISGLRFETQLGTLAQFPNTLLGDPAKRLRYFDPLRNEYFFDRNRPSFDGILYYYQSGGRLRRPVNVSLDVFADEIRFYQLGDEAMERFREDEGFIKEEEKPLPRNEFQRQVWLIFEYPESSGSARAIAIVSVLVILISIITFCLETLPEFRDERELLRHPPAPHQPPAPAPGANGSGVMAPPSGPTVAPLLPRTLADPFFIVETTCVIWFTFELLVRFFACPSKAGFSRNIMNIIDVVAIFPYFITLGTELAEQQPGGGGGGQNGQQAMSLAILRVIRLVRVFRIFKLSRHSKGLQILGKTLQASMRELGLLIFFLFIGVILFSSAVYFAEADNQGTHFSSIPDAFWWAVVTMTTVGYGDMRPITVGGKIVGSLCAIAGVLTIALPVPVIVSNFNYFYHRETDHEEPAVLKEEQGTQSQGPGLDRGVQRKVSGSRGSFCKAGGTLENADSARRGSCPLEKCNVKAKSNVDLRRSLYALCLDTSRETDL

[2] = Drug degradation assessed as GSH adduct formation by fluorescence detection assay; type: physicochemical
Procedure, shortened: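 Test article at 100 μM incubated 30 min at 37 °C with 2 mg/mL human liver microsomes in 0.1 M potassium phosphate buffer containing 2 mM NADPH and 2 mM dansyl glutathione. Quenched with 2 volumes of 5 mM dithiothreitol in methanol, vortexed and centrifuged. Supernatant analysed by HPLC with fluorescence detection (Ex 340 nm, Em 525 nm) to quantify GSH adducts.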

Plasma [3] = assay: Plasma concentration in methoxamine-sensitised rabbit AERP model at 0.3 mg/kg, iv; type: ADME, organism-based, Oryctolagus cuniculus; design: dose 0.3 mg/kg, route intravenous; conditions: in vivo
Plasma [4] = assay: Plasma concentration in methoxamine-sensitised rabbit AERP model at 3 mg/kg, iv; type: ADME, organism-based, Oryctolagus cuniculus; design: dose 3 mg/kg, route intravenous; conditions: in vivo
[5] = target: Voltage-gated inwardly rectifying potassium channel KCNH2 (Homo sapiens, UniProt Q12809); assay: Inhibition of human ERG expressed in HEK293 cells by patch clamp assay; type: cell-based
Chain of Voltage-gated inwardly rectifying potassium channel KCNH2 (Q12809 whole entry): as the sequence (Q12809 whole entry) above

[6] = Half life in rat at 12 umol/kg, iv and 25.5 umol/kg, po; type: ADME, organism-based; conditions: in vivo
[7] = Oral bioavailability in dog at 5.2 umol/kg; type: ADME, organism-based, Canis lupus familiaris; conditions: in vivo
[8] = Volume of distribution at steady state in rat at 12 umol/kg, iv and 25.5 umol/kg, po; type: ADME, organism-based; conditions: in vivo, read-out: Vdss
[9] = Volume of distribution at steady state in rabbit at 5.6 umol/kg, iv; type: ADME, organism-based, Oryctolagus cuniculus; conditions: in vivo, read-out: Vdss
[10] = Half life in dog at 5.6 umol/kg, iv and 5.2 umol/kg, po; type: ADME, organism-based, Canis lupus familiaris; conditions: in vivo
Plasma [11] = assay: Plasma concentration in methoxamine-sensitised rabbit AERP model at 10 mg/kg, iv; type: ADME, organism-based, Oryctolagus cuniculus; design: dose 10 mg/kg, route intravenous; conditions: in vivo
[12] = Clearance in rat at 12 umol/kg, iv and 25.5 umol/kg, po; type: ADME, organism-based; conditions: in vivo
[13] = Oral bioavailability in rat at 25.5 umol/kg; type: ADME, organism-based; conditions: in vivo
[14] = Half life in rabbit at 5.6 umol/kg, iv; type: ADME, organism-based, Oryctolagus cuniculus; conditions: in vivo
[15] = Inhibition of ICAL ion channel
[16] = Clearance in rabbit at 5.6 umol/kg, iv; type: ADME, organism-based, Oryctolagus cuniculus; conditions: in vivo
[17] = target: T2, A-type voltage-gated potassium channel KCND3 (Homo sapiens, UniProt Q9UK17); assay: Inhibition of KV4.3 ion channel
T2 sequence (Q9UK17 whole entry): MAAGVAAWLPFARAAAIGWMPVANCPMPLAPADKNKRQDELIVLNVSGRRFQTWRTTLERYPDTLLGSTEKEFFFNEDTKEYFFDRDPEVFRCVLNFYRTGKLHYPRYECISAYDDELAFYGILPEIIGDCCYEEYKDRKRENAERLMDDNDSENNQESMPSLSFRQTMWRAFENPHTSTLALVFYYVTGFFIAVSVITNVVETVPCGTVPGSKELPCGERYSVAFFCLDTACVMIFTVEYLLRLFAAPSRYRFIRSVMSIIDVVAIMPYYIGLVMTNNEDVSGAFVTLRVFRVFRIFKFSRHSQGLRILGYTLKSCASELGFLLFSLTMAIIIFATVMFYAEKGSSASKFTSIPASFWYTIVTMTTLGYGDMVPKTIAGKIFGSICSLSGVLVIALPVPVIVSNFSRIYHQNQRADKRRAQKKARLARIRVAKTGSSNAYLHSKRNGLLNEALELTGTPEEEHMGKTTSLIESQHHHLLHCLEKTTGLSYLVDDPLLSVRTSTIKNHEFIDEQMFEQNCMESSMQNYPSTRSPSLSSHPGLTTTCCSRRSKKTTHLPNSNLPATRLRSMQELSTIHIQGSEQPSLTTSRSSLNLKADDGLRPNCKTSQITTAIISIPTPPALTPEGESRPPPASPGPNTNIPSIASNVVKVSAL

[18] = Inhibition of INa ion channel
Plasma [19] = assay: Plasma concentration in methoxamine-sensitised rabbit AERP model at 1 mg/kg, iv; type: ADME, organism-based, Oryctolagus cuniculus; design: dose 1 mg/kg, route intravenous; conditions: in vivo
[20] = Clearance in dog at 5.6 umol/kg, iv and 5.2 umol/kg, po; type: ADME, organism-based, Canis lupus familiaris; conditions: in vivo
[21] = Volume of distribution at steady state in dog at 5.6 umol/kg, iv and 5.2 umol/kg, po; type: ADME, organism-based, Canis lupus familiaris; conditions: in vivo, read-out: Vdss
[22] = Inhibition of INa ion channel at 10 uM
[23] = Inhibition of ICAL ion channel at 10 uM
Oryctolagus cuniculus [24] = assay: Proarrythmic activity in methoxamine-sensitized rabbit assessed as increase in ventricular effective refractory period at 0.3 to 10 mg/kg, iv relative to control; type: organism-based, Cardiac ventricle; design: dose 0.3-10 mg/kg, route intravenous; conditions: in vivo
[25] = target: T1, Potassium voltage-gated channel subfamily A member 5; assay: Inhibition of human KV1.5 ion channel expressed in mouse L929 cells at 0.3 uM by whole cell patch clamp assay; type: cell-based
Liver microsomes [26] = assay: Metabolic stability in rat liver microsomes; type: ADME, Microsome
[27] = Oral bioavailability in rat at 26 umol/kg; type: ADME, organism-based; conditions: in vivo
[28] = Volume of distribution at steady state in rat at 12 umol/kg, iv and 26 umol/kg, po; type: ADME, organism-based; conditions: in vivo, read-out: Vdss
Oryctolagus cuniculus [29] = assay: Antiatrial fibrillation activity in methoxamine-sensitised rabbit assessed as increase in atrial effective refractory period at 1 mg/kg, iv relative to control; type: functional, Cardiac atrium
[30] = Half life in rat at 12 umol/kg, iv and 26 umol/kg, po; type: ADME, organism-based; conditions: in vivo
Liver microsomes [31] = assay: Metabolic stability in human liver microsomes; type: ADME, Microsome
Oryctolagus cuniculus [32] = assay: Antiatrial fibrillation activity in methoxamine-sensitised rabbit assessed as increase in atrial effective refractory period at 0.3 to 10 mg/kg, iv relative to control; type: functional, organism-based; conditions: Cardiac atrium
[33] = Clearance in rat at 12 umol/kg, iv and 26 umol/kg, po; type: ADME, organism-based; conditions: in vivo

CC1=C(C(=O)N2CCN(c3ccc(F)cc3)CC2)[C@@H](c2ccc(Cl)c(Cl)c2)n2nccc2N1
inhibition at 10 µM (hERG (KCNH2)): 42%

CC1=C(C(=O)N2CCN(c3ccccc3)CC2)C(c2ccc(Cl)c(Cl)c2)n2nc(C)cc2N1 (racemic)
inhibition at 10 µM (hERG (KCNH2)): 29%
IC50 [1]: 149 nM

CC1=C(C(=O)N2CCC[C@H]2c2cc(C)no2)[C@@H](c2ccc(Cl)c(Cl)c2)n2nc(C3CC3)cc2N1
IC50 [1]: 227 nM

CC1=C(C(=O)N2CCC[C@H]2c2ccc(F)cc2)[C@@H](c2ccc(Cl)c(Cl)c2)n2nccc2N1 [BMS-394136]
inhibition at 10 µM (hERG (KCNH2)): 30%
GSH adduct formation [2]: 33%

COCC1=C(C(=O)N2CCC[C@H]2c2cc(C)no2)[C@@H](c2cc3ccccc3n2C)n2nc(C(F)(F)F)cc2N1
concentration (Plasma [3]): 300 nM
concentration (Plasma [4]): 2100 nM
IC50 [5]: > 10000 nM
half-life [6]: 2.5 h
bioavailability [7]: 31%
Vd [8]: 1.9 L/kg
Vd [9]: 5 L/kg
inhibition at 10 µM (hERG (KCNH2)): 14%
half-life [10]: 1.8 h
concentration (Plasma [11]): 13400 nM
clearance [12]: 12 mL/min/kg
bioavailability [13]: 61%
half-life [14]: 2 h
IC50 [15]: > 10000 nM
clearance [16]: 47 mL/min/kg
IC50 [17]: 5800 nM
IC50 [18]: > 10000 nM
concentration (Plasma [19]): 700 nM
clearance [20]: 29 mL/min/kg
Vd [21]: 3.7 L/kg
inhibition [22]: 10%
inhibition [23]: 37%
Activity (Oryctolagus cuniculus [24]): Non-toxic
IC50 [1]: 150 nM

COCC1=C(C(=O)N2CCC[C@H]2c2cc(C)no2)[C@@H](c2ccc(Cl)c(Cl)c2)n2nccc2N1
inhibition at 10 µM (hERG (KCNH2)): 14%
IC50 [1]: 70 nM

CC1=C(C(=O)N2CCN(c3ccc(F)cc3)CC2)C(c2ccc(Cl)c(Cl)c2)n2ncc(Cl)c2N1 (racemic)
inhibition [25]: 24%
GSH adduct formation [2]: 4%

CC1=C(C(=O)N2CCC[C@H]2c2cc(C)no2)[C@@H](c2nc3ccccc3n2C)n2nc(C(F)(F)F)cc2N1
inhibition [25]: 36%

CC1=C(C(=O)N2CCC[C@H]2c2cc(C)no2)[C@@H](c2cc3ccccc3n2C)n2nc(C(F)(F)F)cc2N1
inhibition at 10 µM (hERG (KCNH2)): 19%
IC50 [1]: 72 nM

CC1=C(C(=O)N2CCC[C@H]2c2cc(C)no2)[C@@H](c2ccc(Cl)c(Cl)c2)n2nc(C(F)(F)F)cc2N1
Stability (Liver microsomes [26]): Stable
bioavailability [27]: 68%
Vd [28]: 3 L/kg
concentration (Plasma [3]): 700 nM
concentration (Plasma [4]): 6700 nM
Activity (Oryctolagus cuniculus [29]): 20%
bioavailability [7]: 53%
inhibition at 10 µM (hERG (KCNH2)): 47%
half-life [10]: 1.8 h
concentration (Plasma [11]): 17300 nM
half-life [30]: 1 h
Stability (Liver microsomes [31]): Stable
GSH adduct formation [2]: < 1%
concentration (Plasma [19]): 1700 nM
Activity (Oryctolagus cuniculus [32]): Active
clearance [20]: 11 mL/min/kg
Vd [21]: 1.7 L/kg
clearance [33]: 27 mL/min/kg
Activity (Oryctolagus cuniculus [24]): Non-toxic
IC50 [1]: 101 nM
